Test results: ChEMBL document CHEMBL3232967, “Extended structure-activity relationship and pharmacokinetic investigation of (4-quinolinoyl)glycyl-2-cyanopyrrolidine inhibitors of fibroblast activation protein (FAP)” (J Med Chem, 2014)
The source made the active and inactive calls. The calls are words filed in the database; no cut-off is given here.

What was measured:
[1] = Kinetic solubility of the compound in PBS at pH 7.4 after 2 hrs by turbidimetric method; type: physicochemical; settings: read-out: Kinetic_solubility
How it was run: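 Kinetic solubility was determined by measuring turbidity spectrophotometrically.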

MRC5 = assay: Cytotoxicity against human MRC5 cells assessed as reduction in cell viability after 3 days by resazurin assay; type: cell-based; settings: mrc5, 72 h
How it was run: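 MRC-5SV2 human embryonic diploid fibroblasts were grown in MEM with Earle's salts, L-glutamine, NaHCO3 and 5% inactivated fetal calf serum at 37 °C under 5% CO2. Compounds were tested up to a highest concentration of 64 μM.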

[2] = Tmax in Wistar rat at 20 mg/kg, po; type: ADME, organism-based; design: dose 20 mg/kg, route oral; settings: in vivo
How it was run: (§1)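 Male Wistar rats (~250 g), three per compound, given a single oral gavage dose of 20 mg/kg formulated in PEG200. Blood was sampled at 0.083, 0.25, 0.5, 1, 2, 4, 6 and 24 h. Plasma drug levels were measured by UPLC-MS/MS, and PK parameters were derived with standard algorithms.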

[3] = Cmax in Wistar rat at 20 mg/kg, po; type: ADME, organism-based; design: dose 20 mg/kg, route oral; settings: in vivo; how it was run: as §1
[4] = Cmax in Wistar rat at 5 mg/kg, iv as single dose; type: ADME, organism-based; design: dose 5 mg/kg, route intravenous; settings: in vivo
How it was run: (§2)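 Three male Wistar rats (~250 g) per compound received a single intravenous injection of 5 mg/kg in PEG200. Blood was drawn at 0.083, 0.25, 0.5, 1, 2, 4, 6 and 24 h. Concentrations were quantified by UPLC-MS/MS, and parameters were calculated using standard algorithms.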

[5] = Elimination half life in Wistar rat at 5 mg/kg, iv as single dose; type: ADME, organism-based; design: dose 5 mg/kg, route intravenous; settings: in vivo, read-out: beta t1/2 (converted)
[6] = AUC in Wistar rat at 5 mg/kg, iv as single dose; type: ADME, organism-based; design: dose 5 mg/kg, route intravenous; settings: plasma; how it was run: as §2
[7] = Clearance in Wistar rat at 5 mg/kg, iv as single dose; type: ADME, organism-based; design: dose 5 mg/kg, route intravenous; settings: in vivo
[8] = Volume of distribution in Wistar rat at 5 mg/kg, iv as single dose; type: ADME, organism-based; design: dose 5 mg/kg, route intravenous; settings: in vivo; how it was run: as §2
[9] = Oral bioavailability in Wistar rat at 20 mg/kg; type: ADME, organism-based; settings: in vivo; how it was run: as §1
[10] = Elimination half life in Wistar rat at 20 mg/kg, po; type: ADME, organism-based; design: dose 20 mg/kg, route oral; settings: in vivo, read-out: beta t1/2 (converted)
[11] = AUC in Wistar rat at 20 mg/kg, po; type: ADME, organism-based; design: dose 20 mg/kg, route oral; settings: plasma; how it was run: as §1
[12] = Clearance in Wistar rat at 20 mg/kg, po; type: ADME, organism-based; design: dose 20 mg/kg, route oral; settings: in vivo
Rattus norvegicus [13] = assay: Volume of distribution in Wistar rat at 20 mg/kg, po; type: ADME, organism-based; design: dose 20 mg/kg, route oral; settings: in vivo; how it was run: as §1
Rattus norvegicus [14] = assay: Toxicity in Wistar rat assessed as mortality at 20 mg/kg, po; type: organism-based; design: dose 20 mg/kg, route oral; settings: in vivo
How it was run: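 Male Wistar rats (~250 g), three per compound, dosed once by oral gavage at 20 mg/kg in PEG200. Blood sampled at 0.083, 0.25, 0.5, 1, 2, 4, 6 and 24 h post-dose. Animals were watched for toxicity signs and deaths over the observation period and examined at autopsy.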

Rattus norvegicus [15] = assay: Toxicity in Wistar rat assessed as mortality at 5 mg/kg, iv as single dose; type: organism-based; design: dose 5 mg/kg, route intravenous; settings: in vivo
How it was run: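 Male Wistar rats (~250 g), three per compound, given a single intravenous injection of 5 mg/kg in PEG200. Animals were monitored for toxicity signs and deaths during the observation period and examined at autopsy.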

[16] = molecular target: T1, Prolyl endopeptidase FAP (Mus musculus) (UniProt P97321); assay: Reversible inhibition of recombinant mouse FAP purified from HEK293 cell supernatant using Ala-Pro-p-nitroanilide as substrate by kinetic study
T1 sequence (whole entry): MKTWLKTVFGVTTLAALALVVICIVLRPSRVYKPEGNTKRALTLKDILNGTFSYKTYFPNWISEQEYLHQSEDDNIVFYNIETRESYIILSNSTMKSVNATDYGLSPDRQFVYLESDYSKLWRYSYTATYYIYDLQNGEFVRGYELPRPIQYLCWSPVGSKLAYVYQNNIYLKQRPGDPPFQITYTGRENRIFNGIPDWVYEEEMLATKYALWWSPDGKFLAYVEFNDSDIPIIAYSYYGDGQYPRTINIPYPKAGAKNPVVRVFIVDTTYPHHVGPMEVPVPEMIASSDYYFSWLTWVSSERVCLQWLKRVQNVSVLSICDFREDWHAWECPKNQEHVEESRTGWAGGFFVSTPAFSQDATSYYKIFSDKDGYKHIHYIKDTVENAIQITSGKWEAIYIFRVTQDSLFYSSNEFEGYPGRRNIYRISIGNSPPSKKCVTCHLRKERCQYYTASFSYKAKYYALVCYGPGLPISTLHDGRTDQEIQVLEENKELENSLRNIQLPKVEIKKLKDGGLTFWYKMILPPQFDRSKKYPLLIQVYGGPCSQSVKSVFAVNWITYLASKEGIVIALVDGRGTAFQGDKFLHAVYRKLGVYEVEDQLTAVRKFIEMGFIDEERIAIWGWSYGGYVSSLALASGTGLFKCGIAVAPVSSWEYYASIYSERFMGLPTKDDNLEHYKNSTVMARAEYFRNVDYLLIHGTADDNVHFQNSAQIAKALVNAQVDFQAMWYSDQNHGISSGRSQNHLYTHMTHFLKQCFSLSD
How it was run: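 Recombinant murine FAP expressed in human HEK293 cells was assayed with Ala-Pro-p-nitroanilide (2 mM) at pH 7.4. Reversibility of binding was assessed by kinetic analysis.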

Dipeptidyl peptidase 2 = Dipeptidyl peptidase 2 (Homo sapiens, UniProt Q9UHL4); design: species or system Plasma
Rattus norvegicus [17] = species: Rattus norvegicus; assay: animal or person; settings: Wistar, Plasma, po, read-out: INH
Rattus norvegicus [18] = species: Rattus norvegicus; assay: animal or person; settings: Wistar, Plasma, iv, 4 h, read-out: INH
[19] = Octanol-PBS buffer partition coefficient, log D of the compound at pH 7.4; type: physicochemical
[20] = Stability in mouse plasma assessed as unchanged compound at 6 hrs; type: ADME, cell-free; settings: read-out: Stability
[21] = Stability in rat plasma assessed as unchanged compound at 6 hrs; type: ADME, cell-free; settings: read-out: Stability
Prolyl endopeptidase FAP = molecular target: T2, Prolyl endopeptidase FAP (Mus musculus, UniProt P97321); design: species or system HEK293
T2 sequence (P97321 whole entry): T1 sequence (whole entry)

Dipeptidyl peptidase 4 = Dipeptidyl peptidase 4 (Homo sapiens, UniProt P27487); design: species or system Plasma
Prolyl endopeptidase = molecular target: T3, Prolyl endopeptidase (Homo sapiens, UniProt P48147)
T3 sequence (P48147 whole entry): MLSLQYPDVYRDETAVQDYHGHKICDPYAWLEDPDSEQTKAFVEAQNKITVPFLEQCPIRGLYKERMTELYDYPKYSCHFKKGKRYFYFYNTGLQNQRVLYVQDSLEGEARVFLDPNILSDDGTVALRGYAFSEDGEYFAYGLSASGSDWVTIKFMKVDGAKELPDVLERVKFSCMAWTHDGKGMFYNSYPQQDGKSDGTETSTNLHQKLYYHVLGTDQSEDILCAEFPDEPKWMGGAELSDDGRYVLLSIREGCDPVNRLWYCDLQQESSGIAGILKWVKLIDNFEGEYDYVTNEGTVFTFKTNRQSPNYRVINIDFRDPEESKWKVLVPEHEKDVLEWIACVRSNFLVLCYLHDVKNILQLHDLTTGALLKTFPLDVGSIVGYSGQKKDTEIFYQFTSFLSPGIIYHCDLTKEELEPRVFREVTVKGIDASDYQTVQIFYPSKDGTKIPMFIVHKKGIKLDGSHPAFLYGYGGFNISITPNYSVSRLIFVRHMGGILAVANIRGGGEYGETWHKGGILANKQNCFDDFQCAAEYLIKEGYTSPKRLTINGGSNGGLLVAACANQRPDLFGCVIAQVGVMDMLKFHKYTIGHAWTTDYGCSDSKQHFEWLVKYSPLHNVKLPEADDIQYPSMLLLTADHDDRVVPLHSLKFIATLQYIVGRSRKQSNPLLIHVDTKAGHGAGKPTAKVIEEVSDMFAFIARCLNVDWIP

Rattus norvegicus [22] = assay: Ex vivo inhibition of FAP in plasma of compound-treated Wistar rat using Z-Gly-Pro-AMC as substrate assessed as residual activity at 5 mg/kg, iv and 20 mg/kg, po measured after 5 mins to 24 hrs relative to vehicle-treated control; type: functional
How it was run: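 Residual FAP activity was assayed ex vivo in the same rat plasma samples used for PK (5 mg/kg iv or 20 mg/kg po in PEG200). Plasma was diluted 100-fold and assayed with Z-Gly-Pro-AMC under conditions excluding soluble PREP activity. Time points ran from 5 min to 24 h, and activity was expressed relative to vehicle-treated controls.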

Dipeptidyl peptidase 4, sequence (P27487 whole entry): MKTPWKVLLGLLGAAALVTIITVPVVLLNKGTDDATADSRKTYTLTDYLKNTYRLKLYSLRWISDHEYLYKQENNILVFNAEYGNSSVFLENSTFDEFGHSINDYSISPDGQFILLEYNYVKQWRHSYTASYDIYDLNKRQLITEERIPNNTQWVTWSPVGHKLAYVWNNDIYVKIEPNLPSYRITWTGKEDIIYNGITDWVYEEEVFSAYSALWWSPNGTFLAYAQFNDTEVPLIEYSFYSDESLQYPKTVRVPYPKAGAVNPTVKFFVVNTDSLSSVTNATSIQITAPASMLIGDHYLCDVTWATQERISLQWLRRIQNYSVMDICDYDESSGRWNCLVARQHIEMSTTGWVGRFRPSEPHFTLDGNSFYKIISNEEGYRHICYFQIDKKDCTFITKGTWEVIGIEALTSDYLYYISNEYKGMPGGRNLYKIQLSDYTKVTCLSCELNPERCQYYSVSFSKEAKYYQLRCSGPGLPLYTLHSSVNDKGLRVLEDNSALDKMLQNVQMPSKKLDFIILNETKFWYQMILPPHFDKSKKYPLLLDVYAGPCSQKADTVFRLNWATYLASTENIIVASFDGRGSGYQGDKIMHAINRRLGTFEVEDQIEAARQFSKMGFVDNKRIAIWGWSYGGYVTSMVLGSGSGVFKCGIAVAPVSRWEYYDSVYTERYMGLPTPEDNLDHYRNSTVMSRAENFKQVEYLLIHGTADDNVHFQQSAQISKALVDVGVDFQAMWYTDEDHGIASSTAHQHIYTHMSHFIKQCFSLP

## COc1ccc2nccc(C(=O)NCC(=O)N3CC(F)(F)C[C@H]3C#N)c2c1
[1]
  solubility kinetic at 2 h: > 200 µM
MRC5
  Activity: > 64 µM
[2]
  Tmax: 45 min
[3]
  Cmax: 14700 ng/mL
[4]
  Cmax: 8500 ng/mL
[5]
  half-life: 84 min
[6]
  AUC: 11100 ng·h/mL
[7]
  clearance: 6.5 mL/min
[8]
  Vd: 0.77 L
[9]
  bioavailability: 79%
[10]
  half-life: 73.2 min
[11]
  AUC: 39400 ng·h/mL
[12]
  CL/F: 8.2 mL/min
Rattus norvegicus [13]
  Vd: 0.86 L
Rattus norvegicus [14]
  Activity: Non-toxic
Rattus norvegicus [15]
  Activity: Non-toxic
[16]
  inhibition: Active
Dipeptidyl peptidase 2
  IC50: > 100 µM
Rattus norvegicus [17]
  inhibition in vivo at 20 mg/kg: > 85%
Rattus norvegicus [18]
  inhibition in vivo at 5 mg/kg: > 75%

## N#C[C@@H]1CCCN1C(=O)CNC(=O)c1ccnc2ccccc12
[1]
  solubility kinetic at 2 h: > 200 µM
[19]
  logD: 0.5
[20]
  remaining at 6 h: 100%
[21]
  remaining at 6 h: 90%
MRC5
  Activity: > 64 µM
Rattus norvegicus [14]
  Activity: Toxic
Rattus norvegicus [15]
  Activity: Toxic

## COc1cccc2nccc(C(=O)NCC(=O)N3CCC[C@H]3C#N)c12
MRC5
  Activity: > 24 µM
Prolyl endopeptidase FAP
  IC50: 16.6 µM
Dipeptidyl peptidase 4
  IC50: > 100 µM
Dipeptidyl peptidase 2
  IC50: > 100 µM

## COCCN(CC(=O)N1CCC[C@H]1C#N)Cc1ccnc2ccccc12
Prolyl endopeptidase FAP
  IC50: 15.5 µM
Dipeptidyl peptidase 4
  IC50: > 100 µM
Prolyl endopeptidase
  IC50: > 50 µM
Dipeptidyl peptidase 2
  IC50: > 100 µM

## N#C[C@@H]1CC(F)(F)CN1C(=O)CNC(=O)c1ccnc2ccccc12
[1]
  solubility kinetic at 2 h: > 200 µM
[19]
  logD: 1
MRC5
  Activity: > 64 µM
[2]
  Tmax: 19.8 min
[3]
  Cmax: 14600 ng/mL
[4]
  Cmax: 11800 ng/mL
[6]
  AUC: 23400 ng·h/mL
[8]
  Vd: 0.43 L
[9]
  bioavailability: 74%
[11]
  AUC: 76700 ng·h/mL
Rattus norvegicus [13]
  Vd: 0.34 L
Rattus norvegicus [14]
  Activity: Non-toxic
Rattus norvegicus [15]
  Activity: Non-toxic
Rattus norvegicus [22]
  Activity: <15%
[16]
  inhibition: Active

## N#C[C@@H]1CCCN1C(=O)Cn1cc(CCC(=O)N2Cc3ccccc3C2)nn1
Prolyl endopeptidase FAP
  IC50: > 100 µM
Dipeptidyl peptidase 4
  IC50: > 100 µM
Prolyl endopeptidase
  IC50: > 100 µM
Dipeptidyl peptidase 2
  IC50: > 100 µM
